Laboratory results from PubChem BioAssay AID651723 (Broad Institute, 2012).
Among all 350,000 compounds or so, about 740 (0.21%) were called active. The full list was thinned out, with actives kept by preference. Values without a mark were called inactive.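 Rule for the calls: active = every replicate reaching activation of at least 50%, whatever the mean replicate activation; inconclusive = replicates that disagree or another doubt; inactive = the rest.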

Test: compounds raising PGC1a acetylation signal, primary screen, PGC1a modulator project, cell-based, U2OS, AlphaScreen, signal-increasing mode (AID 651723)
Details: overnight, at 15.6 µM, active compounds read high
In short: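 detection = AlphaScreen lysate read | assay system = U2OS cells expressing flag-PGC1a plus GCN5 | input = 7000 cells/well | dosing = one concentration | times = compound overnight at 37 °C, each detection step 1 h RT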
For `O=C(CSC1c2ccccc2-c2ccccc21)N/N=C/c1ccccc1`, the activation was 73% (active). Molecule `CCC(C)(O)C(=O)OC1C(=O)OC2CC3C(C)=CC(=O)C(O)C3(C)C3C4(O)OCC23C1C(C)C4O` (configuration not stated) has an activation of -80%. `c1ccc(C(CN2CCCCC2)c2ccccc2)cc1` gave an activation of -40.7%. With `CN(C)CC1Oc2ccccc2OC1(O)c1ccccc1` (configuration not stated) the activation was 249% (active). Molecule `CC(=O)OC1C2(CC3N4C(=O)C5(CO)SSC4(CC31O)C(=O)N5C)OC(C)C(C)(C)C2=O` (configuration not stated) has an activation of -60.7%. Molecule `COC1C(O)C(C)OC(OC2CCC3(C=O)C(CCC4C3CCC3(C)C(C5=CC(=O)OC5)CCC43O)C2)C1O` (configuration not stated) has an activation of -82.1%. `O=C(c1cc(S(=O)(=O)N2CCOCC2)ccc1F)N1CCC2(CC1)OCCO2` gave an activation of -52.8%.
